Published values collected from several papers.
Organism: Mycobacterium tuberculosis
Observed: microbial growth

| SMILES | assay | system | conditions | MIC |
| --- | --- | --- | --- | --- |
| COC(=O)c1cc(-c2cccc(NC(=S)NC3CCCCC3)c2)on1 |  | ATCC27294 H37RV | 7 days | 2 µg/mL |
| CC(C)CC=CC=CC(=O)NC(CC(N)=O)C(=O)NC1C(=O)NC(c2ccc(O)cc2)C(=O)NC(CCCN)C(=O)NC(C(C)O)C(=O)NC(c2ccc(O)cc2)C(=O)NC(c2ccc(O)cc2)C(=O)NC(C(C)O)C(=O)NC(Cc2ccccc2)C(=O)NC(CCCN)C(=O)NC(c2ccc(OC3OC(CO)C(O)C(O)C3OC3OC(CO)C(O)C(O)C3O)cc2)C(=O)NC(C(C)O)C(=O)NC(c2ccc(O)cc2)C(=O)NCC(=O)NC(CC(C)C)C(=O)NC(C)C(=O)NC(c2ccc(O)c(Cl)c2)C(=O)OC1C(N)=O (centres unmarked) |  | H37RV | 14 days | 6.25 to 12.5 µg/mL |
| COC(=O)c1cc(-c2cccc(NC(=O)Nc3ccc(C(F)(F)F)cc3)c2)on1 |  | ATCC27294 H37RV | 7 days | 0.5 µg/mL |
| CC(C)[C@H]1CO[C@]23CCN(Cc4ccccc4)C[C@H]2CCC(=O)N13 | resazurin | H37RV | 7 days | 5.73 µM |
| O=C(CNS(=O)(=O)c1ccccc1[N+](=O)[O-])N1CCN(C(c2ccc(F)cc2)c2ccc(F)cc2)CC1 |  | ATCC27294 H37RV |  | > 25 µg/mL |
| Cc1c(Cc2ccc(F)cc2)c(=O)n2c([nH]c3ccccc32)c1C#N | broth dilution | H37RV |  | 2 µg/mL |
| CC[C@@H](CO)NCCN[C@@H](CC)CO |  | H37RV | 5 days | 6.6 µM |
| O=C1C(=NNc2nc(-c3ccccc3)cs2)C(N=Cc2ccc(O)cc2O)=NN1c1ccccc1 | resazurin | H37RV |  | 6.25 µg/mL |
| N#Cc1cc(C(F)(F)F)cc2c(=O)nc(N3CCN(CC4COC4)CC3)sc12 | resazurin | H37RV |  | > 2 µM |
| NNC(=O)c1ccncc1 | resazurin | H37RA | 14 days | 0.05 µg/mL |
| COC(=O)c1cc(-c2cccc(NC(=O)Nc3cccc(Cl)c3Cl)c2)on1 |  | ATCC27294 H37RV | 7 days | 0.5 µg/mL |
| C=C[C@@H](O)C#CC#C[C@@H](O)/C=C\CCCCCCC | resazurin | ATCC35801 ERDMAN | 7 days | 6 µg/mL |
| COC1C(O)C(n2ccc(=O)[nH]c2=O)OC1C(OC1OC(C(=O)Nc2ccc(F)c(F)c2)=CC(O)C1O)C(N)=O (centres unmarked) | resazurin | H37RV |  | 1.56 µg/mL |
| Cc1ccn2c(C(=O)NCc3ccc(S(F)(F)(F)(F)F)cc3)c(C)nc2c1 |  | H37RV | 5 days | 0.25 µM |
| CC1(C)S[C@@H]2[C@H](NC(=O)[C@H](N)c3ccccc3)C(=O)N2[C@H]1C(=O)O | resazurin | H37RA | 14 days | 64 µg/mL |
| O=C1C(=NNc2nc(-c3ccccc3)cs2)C(N=Cc2cccc(Cl)c2)=NN1c1ccccc1 | resazurin | H37RV |  | 6.25 µg/mL |
| O=C(NN1C(=O)CSC12CCCC2)c1[nH]c2ccc(Cl)cc2c1-c1ccccc1 |  | ATCC27294 H37RV |  | 1000 µM |
| COC(=O)c1cc(-c2cccc(NC(=O)Nc3cc(OC)ccc3OC)c2)on1 |  | ATCC27294 H37RV | 7 days | 0.5 µg/mL |
| NNC(=O)c1ccncc1 |  | W4 |  | 0.14 µM |
| Cc1ccc(C)n1-c1ccc(-c2nnc(-c3cccc([N+](=O)[O-])c3)[nH]2)cc1 | broth dilution | H37RV | 21 days | 16 µg/mL |
